The text below walks through data of ChEMBL document CHEMBL4396921, “Synthesis and Biological Activity of Peptide α-Ketoamide Derivatives as Proteasome Inhibitors” (ACS Med Chem Lett, 2019).

In assay [1] the target is T1, Proteasome Macropain subunit MB1 (Homo sapiens, UniProt P28074).
T1 sequence (P28074 whole entry): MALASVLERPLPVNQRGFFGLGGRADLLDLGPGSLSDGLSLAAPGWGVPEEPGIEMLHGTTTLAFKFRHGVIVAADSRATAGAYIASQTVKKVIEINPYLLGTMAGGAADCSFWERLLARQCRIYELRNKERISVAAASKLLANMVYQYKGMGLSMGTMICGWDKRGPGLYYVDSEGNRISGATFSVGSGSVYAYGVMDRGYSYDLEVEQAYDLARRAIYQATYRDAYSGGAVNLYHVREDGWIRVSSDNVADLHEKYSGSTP
Nature of the assay: Inhibition of 20S proteosome beta 5 purified from human HCT116 cells using Suc-LLVY-AMC as substrate incubated for 30 to 120 mins by fluorimetry. In short, it runs like this:
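Semipurified proteasomes were pretreated with compound at 0.01–100 μM in activity buffer. Fluorogenic AMC substrates were used: Z-LLE-AMC for PGPH (β1), Boc-LRR-AMC for T-L (β2) and Suc-LLVY-AMC for ChT-L (β5). IC50 reported as mean ± SEM of three independent experiments.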

Assay [2] deals with HCT-116. Nature of the assay: Antiproliferative activity against human HCT116 cells assessed as reduction in cell viability incubated for 72 hrs by MTT assay. In kind it is functional, cell-based. The note with it: HCT-116, 72 h. In short, it runs like this: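 HCT116 human colorectal carcinoma cells exposed to compounds at 0.1–100 μM. IC50 for proliferation reported as mean ± SEM of three independent experiments.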
A general note: Tetrazolium assays rely on reduction of a dye to a coloured formazan, in cell work by metabolically active cells.

The species entered for assay [3] is Homo sapiens. The assay can be described thus: Selectivity index, ratio of IC50 of 20S proteosome beta 1 purified from human HCT116 cells to IC50 of 20S proteosome beta 2 purified from human HCT116 cells.
For assay [4], the species on record is Homo sapiens. Nature of the assay: Selectivity index, ratio of IC50 of 20S proteosome beta 5 purified from human HCT116 cells to IC50 of 20S proteosome beta 2 purified from human HCT116 cells.
In assay [5] the test system is HCT-116. Nature of the assay: Induction of apoptosis in human HCT116 cells assessed as necrotic cells at 1 uM incubated for 72 hrs by annexin-V FITC and propidium iodide staining based flow cytometry relative to control. In kind it is functional. In short, it runs like this:
(§1)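 HCT116 tumour cells cultured 48 or 72 h with or without compound at 1 μM. Cells were stained with Annexin V and propidium iodide. Annexin V+/PI− was scored as early apoptotic and Annexin V+/PI+ as late apoptotic. Percentages of cells were read from dot plots, with three experiments run.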
(In general: In flow cytometry, cells or beads pass a laser one at a time.)

The test system of assay [6] is HCT-116. The assay can be described thus: Induction of apoptosis in human HCT116 cells assessed as viable cells at 1 uM incubated for 48 hrs by annexin-V FITC and propidium iodide staining based flow cytometry relative to control. The format is functional. The note with it: HCT-116, 48 h, read-out: Activity. In short, it runs like this:
as §1

For assay [7], the system named is HCT-116. The assay can be described thus: Induction of apoptosis in human HCT116 cells assessed as necrotic cells at 1 uM incubated for 48 hrs by annexin-V FITC and propidium iodide staining based flow cytometry relative to control. In kind it is functional. In short, it runs like this: as §1
The subject of assay [8] is HCT-116. Nature of the assay: Induction of apoptosis in human HCT116 cells assessed as viable cells at 1 uM incubated for 72 hrs by annexin-V FITC and propidium iodide staining based flow cytometry relative to control. In kind it is functional. The note with it: HCT-116, 72 h, read-out: Activity. In short, it runs like this:
as §1

Assay [9] deals with HCT-116. The assay can be described thus: Induction of apoptosis in human HCT116 cells assessed as late apoptotic cells at 1 uM incubated for 72 hrs by annexin-V FITC and propidium iodide staining based flow cytometry relative to control. In kind it is functional. In short, it runs like this: as §1
Assay [10] deals with HCT-116. Nature of the assay: Induction of apoptosis in human HCT116 cells assessed as early apoptotic cells at 1 uM incubated for 48 hrs by annexin-V FITC and propidium iodide staining based flow cytometry relative to control. The format is functional. In short, it runs like this:
as §1

Assay [11] deals with HCT-116. Nature of the assay: Induction of apoptosis in human HCT116 cells assessed as late apoptotic cells at 1 uM incubated for 48 hrs by annexin-V FITC and propidium iodide staining based flow cytometry relative to control. The format is functional. In short, it runs like this: as §1
The species entered for assay [12] is Homo sapiens. Nature of the assay: Selectivity ratio of IC50 of 20S proteosome beta 2 purified from human HCT116 cells to IC50 of 20S proteosome beta 5 purified from human HCT116 cells.
The species entered for assay [13] is Homo sapiens. Nature of the assay: Selectivity ratio of IC50 of 20S proteosome beta 1 purified from human HCT116 cells to IC50 of 20S proteosome beta 5 purified from human HCT116 cells.
Assay [14] concerns HCT-116. Nature of the assay: Induction of apoptosis in human HCT116 cells assessed as early apoptotic cells at 1 uM incubated for 72 hrs by annexin-V FITC and propidium iodide staining based flow cytometry relative to control. The format is functional. In short, it runs like this:
as §1

SMILES strings stand for the structures. Residues, ends and D or L forms follow the SMILES beside them. *: point of attachment. Cbz = O=C(OCc1ccccc1)*

What is called IC50 is the concentration at which inhibition is half-maximal. Take `CC(C)C[C@H](NC(=O)OCc1ccccc1)C(=O)N[C@@H](CC(C)C)C(=O)N[C@@H](CC(C)C)C(=O)C(=O)NCc1ccccc1`: the IC50 in [1] was 0.014 µM; with HCT-116 [2], 0.78 µM.
As to `CC(C)C[C@H](NC(=O)OCc1ccccc1)C(=O)N[C@@H](Cc1cccc2ccccc12)C(O)C(=O)NCc1ccccc1` (stereo not given in full), in [1], the IC50 is greater than 100 µM.
Still for that read-out and setting: then `CC(C)C[C@H](NC(=O)OCc1ccccc1)C(=O)N[C@@H](C(C)C)C(O)C(=O)NCc1ccccc1` (stereo not given in full), with 82.1 µM; and `CC(C)C[C@H](NC(=O)OCc1ccccc1)C(=O)N[C@@H](CC(C)C)C(=O)N[C@@H](CC(C)C)C(=O)C(=O)N1CCOCC1`, with 0.48 µM.
The same measure, in the same setting: next, `CC(C)C[C@H](NC(=O)OCc1ccccc1)C(=O)N[C@@H](CC(C)C)C(=O)N[C@@H](CC(C)C)C(O)C(=O)N1CCOCC1` (stereo not given in full): greater than 100 µM; `CC(C)C[C@H](NC(=O)OCc1ccccc1)C(=O)N[C@@H](CC(C)C)C(=O)N[C@@H](CC(C)C)C(O)C(=O)NCc1ccc(F)cc1` (stereo not given in full): greater than 100 µM.
On to `CC(C)C[C@H](NC(=O)OCc1ccccc1)C(=O)N[C@@H](CC(N)=O)C(=O)C(=O)NCc1ccccc1`, for which the IC50 in [1] is greater than 100 µM.
In assay [1], `CC(C)C[C@H](NC(=O)OCc1ccccc1)C(=O)N[C@@H](CC(C)C)C(=O)N[C@@H](CC(C)C)C(O)C(=O)N1CCc2ccccc2C1` (stereo not given in full) had an IC50 greater than 100 µM.
Still for that read-out and setting: then `CC(C)CNC(=O)C(O)[C@H](CC(C)C)NC(=O)[C@H](CC(C)C)NC(=O)[C@H](CC(C)C)NC(=O)OCc1ccccc1` (stereo not given in full), with greater than 100 µM; and `CC(C)C[C@H](NC(=O)OCc1ccccc1)C(=O)N[C@@H](Cc1ccccc1)C(=O)C(=O)NCc1ccccc1`, with 51.1 µM.
Regarding `CC(C)C[C@H](NC(=O)OCc1ccccc1)C(=O)N[C@@H](CC(C)C)C(=O)C(=O)NCc1ccccc1`, the IC50 in assay [1] was 0.92 µM; in the assay with HCT-116 [2], 8.6 µM.
The compound `CC(C)C[C@H](NC(=O)OCc1ccccc1)C(=O)N[C@@H](CC(C)C)C(=O)N[C@@H](CC(C)C)C(O)C(=O)NCc1ccccc1` (stereo not given in full) returned an IC50 in assay [1] of 0.53 µM.
`CC(C)C[C@H](NC(=O)OCc1ccccc1)C(=O)N[C@@H](CC(C)C)C(=O)N[C@@H](CC(C)C)C(O)C(=O)Nc1cccc2ccccc12` (stereo not given in full) had an IC50 in [1] of 8.1 µM.
In the case of `CC(C)C[C@H](NC(=O)OCc1ccccc1)C(=O)N[C@H](C(=O)C(=O)NCc1ccccc1)C(C)C`, the figures for the Ratio IC50 in the assay filed under Homo sapiens [3] and in the assay filed under Homo sapiens [4] were 7 and 30, respectively. The compound also came in with a half-maximal inhibitory concentration (IC50) in assay [1] of 63.3 µM.
Regarding `CC(C)C[C@H](NC(=O)OCc1ccccc1)C(=O)N[C@@H](CC(C)C)C(=O)N[C@@H](CC(C)C)C(=O)C(=O)Nc1cccc2ccccc12`, the IC50 in [1] was 0.007 µM; in the assay on HCT-116 [2], less than 0.1 µM. Besides, the Activity with HCT-116 [5] turned out to be 2.29%; with HCT-116 [7], 2.77%; with HCT-116 [9] it was 59.4%; with HCT-116 [10], 22.6%; in the assay with HCT-116 [11], 29.5%; with HCT-116 [14], 11.3%. Also, the values for the viability at 1 µM in the assay on HCT-116 [6] and in the assay on HCT-116 [8] were 45.1% and 27.1%, respectively. In addition, the Ratio IC50 was greater than 14200 in the assay filed under Homo sapiens [12] and 8200 in the assay listed under Homo sapiens [13].
For `CC(C)C[C@H](NC(=O)OCc1ccccc1)C(=O)N[C@@H](CC(C)C)C(=O)N[C@@H](CC(C)C)C(=O)C(=O)N1CCc2ccccc2C1`, the IC50 in [1] stood at 0.77 µM.
Still for that read-out and setting: then `CC(C)C[C@H](NC(=O)OCc1ccccc1)C(=O)N[C@@H](CC(C)C)C(O)C(=O)NCc1ccccc1` (stereo not given in full), with 50.2 µM; and `CC(C)C[C@H](NC(=O)OCc1ccccc1)C(=O)N[C@@H](CC(N)=O)C(O)C(=O)NCc1ccccc1` (stereo not given in full), with greater than 100 µM.
On to `CC(C)C[C@H](NC(=O)OCc1ccccc1)C(=O)N[C@@H](Cc1ccc(O)cc1)C(=O)C(=O)NCc1ccccc1`, for which the IC50 is 12.4 µM in assay [1] and greater than 100 µM in the assay with HCT-116 [2].
In [1], `CC(C)C[C@H](NC(=O)OCc1ccccc1)C(=O)N[C@@H](Cc1ccccc1)C(O)C(=O)NCc1ccccc1` (stereo not given in full) displayed a concentration for half-maximal inhibition (IC50) greater than 100 µM.
Turning to `CC(C)C[C@@H](C=O)NC(=O)[C@H](CC(C)C)NC(=O)[C@H](CC(C)C)NC(=O)OCc1ccccc1` [MG-132] (Cbz-Leu-Leu-Leu-aldehyde), the IC50 in the assay with HCT-116 [2] turned out to be 0.82 µM.
Compound `CC(C)C[C@H](NC(=O)OCc1ccccc1)C(=O)N[C@@H](Cc1ccc(O)cc1)C(O)C(=O)NCc1ccccc1` (stereo not given in full) registered an IC50 in [1] of 70.4 µM.
As for `CC(C)CNC(=O)C(=O)[C@H](CC(C)C)NC(=O)[C@H](CC(C)C)NC(=O)[C@H](CC(C)C)NC(=O)OCc1ccccc1`, the IC50 was determined as 0.012 µM in [1] and 0.81 µM with HCT-116 [2]. The Activity in the assay on HCT-116 [5] worked out at 1.91%; with HCT-116 [7], 1.53%; in the assay with HCT-116 [9], 38.8%; with HCT-116 [10], 20.7%; in the assay on HCT-116 [11], 22.3%; with HCT-116 [14], 10.5%. Also, the figures for the viability at 1 µM in the assay on HCT-116 [6] and in the assay on HCT-116 [8] were 55.4% and 48.8%, respectively.
`CC(C)C[C@H](NC(=O)OCc1ccccc1)C(=O)N[C@@H](CC(C)C)C(=O)N[C@@H](CC(C)C)C(=O)C(=O)NCc1ccc(F)cc1`: the results for the IC50 (in assay [1]; with HCT-116 [2]) were 0.056 µM and 0.93 µM, respectively.
